Compound activity (PubChem)
Apaf-1 inh – inhibitors of human Apaf-1 apoptosome, primary screen, biochemical, DEVD-Rh110 fluorescence, uHTS | reconstituted apoptosome caspase-3 activity | actives 0.71% (n = 330,000) | AID 489030, 2010 | inhibition, % at 20 µM | Apoptotic protease-activating factor 1 (Homo sapiens), O14727; active = inhibition of at least 40% at 20 µM
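Material: reconstituted apoptosome with Apaf-1, cytochrome c, caspase-9, procaspase-3, dATP / Buffer or medium: pH 7.5 Hepes buffer with CHAPS, BSA, DTT / Also added: cytochrome c with DEVD-Rh110 / Schedule: compound with Apaf-1, dATP, procaspase-3 30 min, then 50 min reaction, room temperature / Technique: rhodamine 110 fluorescence at Ex 480/Em 540 nm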
PREPL inh – PREPL enzyme inhibitors, primary screen, biochemical, fluorescence polarization; recombinant PREPL, fluorescence polarization activity-based probe; inhibition, % at 5.96 µM; actives 0.68% (n = 320,000); AID 2751, 2010; in the data active = inhibition above about 43%
Target sequence (Q4J6C6 whole entry, looked up): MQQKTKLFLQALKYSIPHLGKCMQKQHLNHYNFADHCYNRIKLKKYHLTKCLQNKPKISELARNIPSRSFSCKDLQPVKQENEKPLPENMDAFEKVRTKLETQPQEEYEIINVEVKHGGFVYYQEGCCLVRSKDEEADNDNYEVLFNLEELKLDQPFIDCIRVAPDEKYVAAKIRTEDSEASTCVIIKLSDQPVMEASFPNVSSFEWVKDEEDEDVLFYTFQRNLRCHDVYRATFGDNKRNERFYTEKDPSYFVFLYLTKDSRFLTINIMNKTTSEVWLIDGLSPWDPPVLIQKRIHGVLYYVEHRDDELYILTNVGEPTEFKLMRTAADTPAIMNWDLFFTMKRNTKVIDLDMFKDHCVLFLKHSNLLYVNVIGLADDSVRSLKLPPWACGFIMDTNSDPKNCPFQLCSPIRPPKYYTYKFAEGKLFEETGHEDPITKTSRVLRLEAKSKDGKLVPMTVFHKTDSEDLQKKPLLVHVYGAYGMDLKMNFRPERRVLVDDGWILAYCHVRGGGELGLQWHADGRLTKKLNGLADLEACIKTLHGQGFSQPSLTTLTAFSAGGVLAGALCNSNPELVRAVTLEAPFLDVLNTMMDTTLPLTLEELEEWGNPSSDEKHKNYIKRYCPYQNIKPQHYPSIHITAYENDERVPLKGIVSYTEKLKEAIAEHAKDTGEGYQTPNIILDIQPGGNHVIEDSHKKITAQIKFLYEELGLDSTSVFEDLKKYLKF
PAFAH1B2 inh – PAFAH1B2 enzyme inhibitors, primary screen, biochemical, fluorescence polarization, human | inhibition, % at 3.39 µM | actives 1.2% (n = 340,000) | recombinant PAFAH1B2, FP-rhodamine activity probe;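 active = inhibition above the mean of all tested compounds plus 3 SD, cut at about 24% in these data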
pPAFAH inh – pPAFAH enzyme inhibitors, primary screen, biochemical, fluorescence polarization, human. actives 1.5% (n = 330,000). recombinant pPAFAH, FP-rhodamine probe fluorescence polarization. inhibition, % at 3.39 µM;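 active = inhibition above the mean inhibition across the screen plus 3 SD, cut at about 25% in these data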;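 also: inhibitors block binding of the rhodamine activity-based probe so polarization drops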
PAFAH2 FP inh – PAFAH2 enzyme inhibitors, primary screen, biochemical, fluorescence polarization, human. actives 0.99% (n = 340,000). recombinant PAFAH2, FP-rhodamine activity probe. Platelet-activating factor acetylhydrolase 2, cytoplasmic (Homo sapiens), Q99487. inhibition, % at 3.39 µM;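 active = inhibition above the mean over all tested compounds plus 3 SD, cut at about 30% in these data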;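 also: inhibitors block probe labeling of enzyme so polarization drops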
PAFAH1B3 FP inh – PAFAH1B3 enzyme inhibitors, primary screen, biochemical, fluorescence polarization, human. Platelet-activating factor acetylhydrolase IB subunit alpha1 (Homo sapiens), Q15102. recombinant PAFAH1B3, FP-rhodamine probe. inhibition, % at 3.39 µM. actives 0.28% (n = 340,000). AID 492972, 2010;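 active = inhibition above the screen-wide average of all tested compounds plus 3 SD, cut at about 25% in these data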
A number is an active result; i = inactive; nt = no result given. Only some compounds are listed: those with a hit (about 3.5% of all), similar ones and a draw of the others.

SMILES	Apaf-1 inh	PREPL inh	PAFAH1B2 inh	pPAFAH inh	PAFAH2 FP inh	PAFAH1B3 FP inh
Cc1ccccc1Nc1nc(N)nc(COC(=O)CCNS(=O)(=O)c2ccccc2)n1	i	i	i	28	i	i
COc1cccc(CNC(=O)COC(=O)c2cccc(S(=O)(=O)N3CCN(C(C)=O)CC3)c2)c1	i	i	i	i	i	i
O=C(CN1C(=O)NC2(CCCCC2)C1=O)Nc1ccc(Cl)c(S(=O)(=O)N2CCOCC2)c1	i	i	i	i	i	i
COc1ccccc1/C=N/NC(=O)C(C)Cn1cnc2ccccc21 (centres undefined)	i	i	i	i	i	i
O=C(/C=C/c1ccco1)N(c1ccccn1)c1ccccn1	i	i	i	33	i	i
O=C(CCNC(=O)c1ccc(Cl)cc1)NCc1cccc(C(F)(F)F)c1	i	i	25.3	i	i	i
CC(=O)C1C(=O)c2c(cccc2[N+](=O)[O-])C1=Nc1ccc(S(N)(=O)=O)cc1 (centres undefined)	i	i	i	25	39	35
Cc1ccc(NCc2ccccc2OCc2ccccc2F)cc1	i	i	i	i	i	i
O=S(=O)(N/N=C/c1ccc2c(c1)OCO2)c1ccc(Br)cc1	i	i	26	i	i	i
COC(=O)c1ccc(N2CCN(c3ccccc3)CC2)c(N)c1	i	i	i	i	i	i
CCc1ccccc1N1CSC2=C(C#N)C(c3cc(OC)c(OC)cc3OC)CC(=O)N2C1 (centres undefined)	43.4	i	i	25.3	i	i
O=C1CC(c2ccc(O)cc2)Oc2cc(O)cc(O)c21 (centres undefined)	i	i	i	i	i	i
CCOc1cc(CO)cc(Br)c1OCC(=O)Nc1ccccc1C	i	i	i	i	i	i
O=C(N/N=C/c1ccncc1)c1cccs1	i	i	i	i	i	i
O=S(=O)(C=C(c1ccccc1)c1ccccc1)c1ccccc1	i	i	i	i	i	i
COc1ccc(C(=O)OCC(=O)Nc2ncc([N+](=O)[O-])s2)cc1OC	i	i	i	i	40.2	30.4
CC(C)Oc1ccc(S(=O)(=O)N2CCOCC2)cc1NC(=O)c1cccc(S(=O)(=O)N2CCCC2)c1	nt	nt	i	nt	i	i
CC(C)=CCC/C(C)=C/CNC(=O)C[C@H]1C[C@H](C(=O)N(C(C)C)C(C)C)[C@@]2(C)c3[nH]c4cc(-c5ccco5)ccc4c3CCN2C1=O	i	nt	i	27.0	i	i
COc1ccc(C(=O)CSc2nc(C)cc(=O)[nH]2)cc1C	i	i	i	i	i	i
O=S(=O)(c1ccc(F)cc1)N1CCN(C(=S)NC2CC2)CC1	nt	i	i	i	i	i
CC(C)(C)c1ccc(OCC(=O)NNC(=O)Nc2ccccc2)cc1	i	i	38.6	29.5	i	i
COc1cc(/C=C(\C#N)c2nc3ccc(C)cc3[nH]2)cc([N+](=O)[O-])c1O	nt	nt	33	nt	38	i
COC(=O)CCC(=O)OC1(C)C(=O)C=C2C=C(C3CC3)N(C3CCCCC3)C=C2C1=O (centres undefined)	62.4	i	i	i	i	i
O=C(O)CCCN1C(=O)C2C3CC(C2C1=O)C1C(c2ccccc2)c2sc(=O)n(-c4ccccc4)c2SC31 (centres undefined)	i	i	i	i	i	i
Cc1ccc(-n2ncc(C(=O)NCc3ccc4c(c3)OCO4)c2NC(=O)c2ccco2)cc1C	i	i	i	i	i	i
SMILES	Apaf-1 inh	PREPL inh	PAFAH1B2 inh	pPAFAH inh	PAFAH2 FP inh	PAFAH1B3 FP inh
O=C(Nc1cc(Cl)ccc1Cl)C1CC(=O)N(c2ccc(Br)cc2)C1 (centres undefined)	i	i	i	i	i	i
Nc1ccc2c(O)cc(S(=O)(=O)O)cc2c1	nt	nt	37.2	nt	53.5	60.4
COc1ccc(NC(=O)Nc2cccc3c2O[C@H](CN(C)C(=O)Nc2ccc(C(F)(F)F)cc2)[C@@H](C)CN([C@H](C)CO)C3=O)cc1	i	i	68.4	i	i	i
C/C(N)=C(/C#N)C(=O)COC(=O)CSc1ccccc1	i	i	26.2	i	i	i
O=C(COc1cc(O)c2c(=O)cc(-c3ccccc3)oc2c1)c1cccc([N+](=O)[O-])c1	i	i	24.9	i	i	i
CNC(=O)C1=C(C)NC(=S)NC1c1cc2c(cc1OC)CCCC2 (centres undefined)	i	i	i	i	i	i
